Series [1] has as its system Rattus norvegicus. Nature of the series: Toxicity in cholesterol-fed Sprague-Dawley rat assessed as TSH level at 150 mg/kg/day, po qd for 1 week measured 3 to 6 hrs post last dose (reference value: 3.0 +/- 1.0 uIU/ml). It is filed as organism-based. Further details: route oral. The following applies: in vivo.
The subject of series [2] is Rattus norvegicus. Description: Toxicity in cholesterol-fed Sprague-Dawley rat assessed as total T4 level at 6 mg/kg/day, po qd for 1 week measured 3 to 6 hrs post last dose (reference value: 3.8 +/- 0.9 ug/dl). It is filed as organism-based. Set-up: route oral. Particulars: in vivo.
For series [3], the system named is Rattus norvegicus. Description: Toxicity in cholesterol-fed Sprague-Dawley rat assessed as heart weight at 150 mg/kg/day, po qd for 1 week measured 3 to 6 hrs post last dose (reference value: 1.14 +/- 0.12 g). It is filed as organism-based. Set-up: route oral. Particulars: in vivo.
In series [4] the test system is Rattus norvegicus. Nature of the series: Toxicity in cholesterol-fed Sprague-Dawley rat assessed as heart rate at 6 mg/kg/day, po qd for 1 week measured 3 to 6 hrs post last dose (reference value: 383.0 +/- 26.7 bpm). Set-up: route oral. It is filed as organism-based. Particulars: in vivo.
Series [5] concerns Rattus norvegicus. Description: Toxicity in cholesterol-fed Sprague-Dawley rat assessed as total T4 level at 150 mg/kg/day, po qd for 1 week measured 3 to 6 hrs post last dose (reference value: 3.8 +/- 0.9 ug/dl). It is filed as organism-based. Further details: route oral. Particulars: in vivo.
Series [6] concerns Rattus norvegicus. Description: Toxicity in cholesterol-fed Sprague-Dawley rat assessed as heart weight at 6 mg/kg/day, po qd for 1 week measured 3 to 6 hrs post last dose (reference value: 1.14 +/- 0.12 g). It is filed as organism-based. Set-up: route oral. The following applies: in vivo.
For series [7], the target named is T1, Thyroid hormone receptor alpha (Homo sapiens, UniProt P10827).
T1 sequence (P10827 whole entry): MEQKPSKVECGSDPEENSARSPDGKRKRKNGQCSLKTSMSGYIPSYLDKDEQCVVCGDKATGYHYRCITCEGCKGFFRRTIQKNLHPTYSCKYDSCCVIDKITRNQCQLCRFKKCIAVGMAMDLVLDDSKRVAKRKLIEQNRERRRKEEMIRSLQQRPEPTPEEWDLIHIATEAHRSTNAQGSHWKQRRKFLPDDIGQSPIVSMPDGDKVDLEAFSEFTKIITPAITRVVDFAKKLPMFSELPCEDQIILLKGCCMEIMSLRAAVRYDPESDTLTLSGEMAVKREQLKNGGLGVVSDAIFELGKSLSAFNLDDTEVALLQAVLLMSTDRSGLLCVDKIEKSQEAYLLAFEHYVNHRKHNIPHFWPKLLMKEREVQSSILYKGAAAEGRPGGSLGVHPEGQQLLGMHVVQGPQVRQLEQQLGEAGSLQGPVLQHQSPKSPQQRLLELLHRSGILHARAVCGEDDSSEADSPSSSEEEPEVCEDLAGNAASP
Description: Displacement of [125I]-Triiodothyronine from human recombinant TRalpha1 ligand binding domain after 2 to 3 hrs by beta counting. (In general: In a radioligand displacement assay an active substance lowers the binding of a labelled ligand.)

The test system of series [8] is Rattus norvegicus. Nature of the series: Reduction in plasma triglyceride level in cholesterol-fed Sprague-Dawley rat at 6 mg/kg/day, po qd for 1 week measured 3 to 6 hrs post last dose (reference value: 62 +/- 25 mg/dl). It is filed as functional.
The subject of series [9] is HepG2. Description: Selectivity ratio of EC50 for human recombinant transfected in human HepG2 cells to EC50 for human recombinant TRbeta1 transfected in human HepG2. It is filed as cell-based.
In series [10] the test system is Rattus norvegicus. Description: Toxicity in cholesterol-fed Sprague-Dawley rat assessed as heart rate at 150 mg/kg/day, po qd for 1 week measured 3 to 6 hrs post last dose (reference value: 383.0 +/- 26.7 bpm). Set-up: route oral. It is filed as organism-based. Particulars: in vivo.
In series [11] the test system is Rattus norvegicus. Nature of the series: Toxicity in cholesterol-fed Sprague-Dawley rat assessed as TSH level at 6 mg/kg/day, po qd for 1 week measured 3 to 6 hrs post last dose (reference value: 3.0 +/- 1.0 uIU/ml). It is filed as organism-based. Set-up: route oral. Particulars: in vivo.
The target in series [12] is T2, Thyroid hormone receptor beta (Homo sapiens, UniProt P10828).
T2 sequence (P10828 whole entry): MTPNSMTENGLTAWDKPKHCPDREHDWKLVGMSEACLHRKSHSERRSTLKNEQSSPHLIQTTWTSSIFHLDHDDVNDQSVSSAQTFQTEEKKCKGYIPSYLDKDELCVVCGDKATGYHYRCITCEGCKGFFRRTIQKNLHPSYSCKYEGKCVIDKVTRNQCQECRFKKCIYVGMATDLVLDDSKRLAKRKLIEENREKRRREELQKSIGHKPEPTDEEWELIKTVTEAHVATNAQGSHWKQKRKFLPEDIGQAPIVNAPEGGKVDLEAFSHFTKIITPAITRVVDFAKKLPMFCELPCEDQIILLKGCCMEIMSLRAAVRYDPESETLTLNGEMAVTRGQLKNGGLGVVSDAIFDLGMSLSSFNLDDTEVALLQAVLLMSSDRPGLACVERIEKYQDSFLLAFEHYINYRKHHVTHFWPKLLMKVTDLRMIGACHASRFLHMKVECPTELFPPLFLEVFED
Nature of the series: Agonist activity at human recombinant TRbeta1 transfected in human HepG2 cells after 8 to 10 hrs by alkaline phosphatase reporter gene assay. It is filed as cell-based. On the technique in general: In a reporter assay the amount or activity of a reporter protein is the signal.

The test system of series [13] is Rattus norvegicus. Description: Reduction in plasma LDL-cholesterol in cholesterol-fed Sprague-Dawley rat at 6 mg/kg/day, po qd for 1 week measured 3 to 6 hrs post last dose (reference value: 51 +/- 15 mg/dl). It is filed as functional.
The subject of series [14] is CV-1. Nature of the series: Selectivity ratio of EC50 for human recombinant transfected in CV-1 cells to EC50 for human recombinant TRbeta1 transfected in CV-1 cells. It is filed as cell-based. Summed up: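 CV-1 monkey kidney cells grown in DMEM with 10% FBS for 24 h at 37 °C and 5% CO2. Transfected (FuGENE) with hTRα1 or hTRβ1 plus a SEAP reporter for 24 h, then exposed to T3 or test compound for 8-10 h. SEAP was read as A405 of p-nitrophenol (pH 9.8, 30 min, RT). EC50 was set against T3 max = 100%; mean of four experiments; α/β ratio of EC50s.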

The subject of series [15] is Rattus norvegicus. Nature of the series: Reduction in plasma HDL-cholesterol in cholesterol-fed Sprague-Dawley rat at 6 mg/kg/day, po qd for 1 week measured 3 to 6 hrs post last dose (reference value: 22 +/- 6 mg/dl). It is filed as functional.
Series [16] has as its target T2, Thyroid hormone receptor beta. Nature of the series: Agonist activity at human recombinant TRbeta1 transfected in CV-1 cells after 8 to 10 hrs by alkaline phosphatase reporter gene assay. It is filed as cell-based.
Series [17] shares this target. Description: Displacement of [125I]-Triiodothyronine from human recombinant TRbeta1 ligand binding domain after 2 to 3 hrs by beta counting.
Series [18] relates to Rattus norvegicus. Nature of the series: Reduction in plasma total cholesterol in cholesterol-fed Sprague-Dawley rat at 6 mg/kg/day, po qd for 1 week measured 3 to 6 hrs post last dose (reference value: 190 +/- 49 mg/dl). It is filed as functional.
In series [19] the test system is Rattus norvegicus. Nature of the series: Reduction in plasma free cholesterol in cholesterol-fed Sprague-Dawley rat at 6 mg/kg/day, po qd for 1 week measured 3 to 6 hrs post last dose (reference value: 36 +/- 9 mg/dl). It is filed as functional.

As usually defined, the IC50 is the midpoint of a concentration-inhibition curve. For orientation: EC50 means the midpoint of the concentration-response curve.

With `Cc1ccc(NC(=O)CC(=O)O)c2ccn(Cc3ccc(O)c(C(C)C)c3)c12`, the Activity in series [1] turned out to be 1.3 uIU/ml; in [2], 2.4 µg/dL; in series [3], 1.18 g; in series [4], 401.8 bpm; in [5], 1.9 µg/dL; in [6] it was 1.12 g. Moreover, the Activity was 27 mg/dL in [8]; 424.3 bpm in series [10]; 2.7 uIU/ml in [11]; 20 mg/dL in series [13]; 20 mg/dL in series [15]; 94 mg/dL in series [18]. In addition, the Activity in series [19] turned out to be 15 mg/dL. Further, the values for the IC50 in series [7] and in series [17] were 5200 nM and 240 nM, respectively. Also, the Ratio EC50 in series [9] turned out to be 7.2; in series [14], 3.4. In addition, the EC50 amounted to 1300 nM in [12] and 3100 nM in series [16].

The record behind these values is ChEMBL document CHEMBL3124871, “Synthesis and pharmacological characterization of 1-benzyl-4-aminoindole-based thyroid hormone receptor β agonists” (Bioorg Med Chem, 2014).
